Measurements taken from ChEMBL document CHEMBL1128286, “Lipophilic, acid-stable, adenosine deaminase-activated anti-HIV prodrugs for central nervous system delivery. 2. 6-Halo and 6-alkoxy prodrugs of 2'-beta-fluoro-2',3'-dideoxyinosine” (J Med Chem, 1995).

How the values were obtained:
[1] = test system: PBMC; test: Anti-HIV activity measured as the ability to inhibit HIV -1 p24 Gag protein production, using PHA/PBM system.; assay type: functional, cell-based; conditions: Homo sapiens
In short: (§1)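 PBMs from an HIV-seronegative donor, PHA-stimulated 3 days before drug addition, preincubated 2 h with compound, then infected with 250 TCID50 HIV-1 ERS104pre. Cultured at 37 °C in complete medium (15% FCS) with rIL-2. Day-8 supernatant p24 Gag measured by RIA; % protection is the reduction versus infected untreated controls. Quadruplicate.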

[2] = test system: PBMC; test: % protection was determined as the percent reduction in HIV p24 Gag protein production using PHA/PBM system at 20 uM concentration.; assay type: functional, Homo sapiens; in short: as §1
[3] = test system: PBMC; test: % protection was determined as the percent reduction in HIV p24 Gag protein production using PHA/PBM system at 10 uM concentration.; assay type: functional, Homo sapiens; in short: as §1
[4] = test system: PBMC; test: % protection was determined as the percent reduction in HIV p24 Gag protein production using PHA/PBM system at 40 uM concentration.; assay type: functional, Homo sapiens; in short: as §1
[5] = test system: PBMC; test: % protection was determined as the percent reduction in HIV p24 Gag protein production using PHA/PBM system at 5 uM concentration.; assay type: functional, Homo sapiens; in short: as §1
[6] = test system: PBMC; test: % protection was determined as the percent reduction in HIV p24 Gag protein production using PHA/PBM system at 80 uM concentration.; assay type: functional, Homo sapiens; in short: as §1
[7] = Partition coefficient (logP); assay type: physicochemical; conditions: octanol/water
In short: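 Octanol/pH 7.0 buffer partition coefficient measured by microscale shake-flask, with HPLC quantification of both phases. Run in triplicate; mean ± SD of three determinations.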

[8] = Half-life time was determined; assay type: ADME
[9] = target: T1, Adenosine deaminase (Bos taurus) (UniProt P56658); test: Relative Adenosine deaminase hydrolysis rate was determined in vitro by appearance of the F-ddI […] on isolated enzyme
T1 sequence (whole entry): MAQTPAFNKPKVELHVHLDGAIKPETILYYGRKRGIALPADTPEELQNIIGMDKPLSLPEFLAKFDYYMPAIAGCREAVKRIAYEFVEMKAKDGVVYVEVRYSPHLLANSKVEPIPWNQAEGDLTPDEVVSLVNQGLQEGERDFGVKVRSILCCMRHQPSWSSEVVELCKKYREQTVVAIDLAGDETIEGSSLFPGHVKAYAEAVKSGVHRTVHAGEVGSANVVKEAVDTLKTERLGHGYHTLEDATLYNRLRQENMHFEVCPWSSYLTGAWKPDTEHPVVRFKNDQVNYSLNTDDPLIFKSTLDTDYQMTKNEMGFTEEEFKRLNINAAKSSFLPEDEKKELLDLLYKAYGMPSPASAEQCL
In short: (§2)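 Calf intestinal mucosa ADA, 0.05–1.0 unit, incubated with 50 µM substrate in pH 7.4, 0.01 M phosphate buffer at 37 °C. Timed aliquots quenched with water plus dCF and heated 1 min at 95 °C. Substrate loss and F-ddI formation followed by HPLC and fitted as exponential decay or association. Rate per unit ADA normalized to F-ddA.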

[10] = target: T1, Adenosine deaminase (Bos taurus); test: Relative Adenosine deaminase hydrolysis rate was determined in vitro by disappearance of the substrate […] on isolated enzyme; in short: as §2
[11] = test system: PBMC; test: % protection was determined as the percent reduction in HIV p24 Gag protein production sing PHA/PBM system at 80 uM concentration.; assay type: functional, Homo sapiens; in short: as §1
[12] = Half life period was determined, at pH 1.0; assay type: ADME
In short: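 Nucleoside (1.0 mM aqueous stock, diluted 1:20) incubated in pH 1.0 HCl/KCl buffer at 37 °C. Timed aliquots diluted into pH 7.4 phosphate buffer and quantified by isocratic C18 HPLC (15% CH3CN in pH 7.0, 0.01 M phosphate). Data fitted to first-order exponential decay or association.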

| Structure (SMILES) | logP [7] | half-life [8] [h] | Activity [9] | Activity [10] | half-life [12] [h] | IC50 [1] [µM] | Protection [2] [%] | Protection [3] [%] | Protection [4] [%] | Protection [5] [%] | Protection [6] [%] | Protection [11] [%] |
| --- | --- | --- | --- | --- | --- | --- | --- | --- | --- | --- | --- | --- |
| OCC1CC(F)C(n2cnc3c(O)ncnc32)O1 (stereo unspecified) | – | – | – | – | – | < 5 | 89 | 61 | 97 | 54 | 98 | – |
| OCC1CC(F)C(n2cnc3c(I)ncnc32)O1 (stereo unspecified) | 0.627 | 20.9 | 0.21 | 0.28 | – | 10.4 | 81 | 45 | 96 | 27 | 96 | – |
| Cc1cn([C@H]2C[C@H](N=[N+]=[N-])[C@@H](CO)O2)c(=O)[nH]c1=O [ZIDOVUDINE] | 0.052 | – | – | – | – | – | – | – | – | – | – | – |
| O=c1[nH]cnc2c1ncn2[C@H]1CC[C@@H](CO)O1 [DIDANOSINE] | – | – | – | – | – | < 5 | 98 | 96 | 98 | 97 | 98 | – |

Now from value to compound, other results behind:

| logP [7] | half-life [8] [h] | Activity [9] | Activity [10] | half-life [12] [h] | Structure (SMILES) | IC50 [1] [µM] | Protection [2] [%] | Protection [3] [%] | Protection [4] [%] | Protection [5] [%] | Protection [6] [%] | Protection [11] [%] |
| --- | --- | --- | --- | --- | --- | --- | --- | --- | --- | --- | --- | --- |
| 0.245 | 29.6 | 0.64 | 0.63 | – | COc1ncnc2c1ncn2C1OC(CO)CC1F (stereo unspecified) | 20 | 49 | 35 | 75 | 18 | 92 | – |
| – | 91.7 | 1.6 | 2 | – | OCC1CC(F)C(n2cnc3c(Cl)ncnc32)O1 (stereo unspecified) | 5.9 | 92 | 70 | 97 | 40 | – | 98 |
| 0.443 | 48.5 | 1.5 | 1.7 | – | OCC1CC(F)C(n2cnc3c(Br)ncnc32)O1 (stereo unspecified) | 6.5 | 90 | 71 | 97 | 31 | 99 | – |
| 0.056 | – | 233 | 202 | 0.54 | OCC1CC(F)C(n2cnc3c(F)ncnc32)O1 (stereo unspecified) | < 5 | 97 | 83 | 99 | 58 | 99 | – |
| 0.803 | 29.2 | – | 0.008 | – | CCOc1ncnc2c1ncn2C1OC(CO)CC1F (stereo unspecified) | 14.1 | 58 | 39 | 79 | 32 | 93 | – |
